One assay concerns LNCaP-Clone-FGC. Put plainly: Antiproliferative activity against AR-positive human LNCaP-Clone-FGC cells assessed as inhibition of cell proliferation measured after 5 days by luminiscent plate reader method. The following applies: 120 h. Type of assay: functional, cell-based. The gist of the method:
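LNCaP-FGC cells (androgen receptor-positive) were treated with compound for 5 days, then proliferation was read in a cell-growth assay. EC50 was derived from N = 2.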

Assay [1] can be described thus: Inhibition of human p300/CBP in human PC-3 cells assessed as decrease in H3K27 acetylation measured after 3 hrs by Fluorescence based plate reader assay. The format is cell-based. The note with it: PC-3, 3 h. In short, it runs like this:
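PC-3 cells were treated with compound for 3 h, and the reduction in H3K27 acetylation was measured.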

Assay [2] in a line: Inhibition of human p300-BHC domain (residues 1036-1822)/CBP-BHC domain (residues 1072-1859) expressed in Bac-to-Bac Baculovirus expression system assessed as inhibition of lysine residues acetylation in Histone H4 synthetic substrate preincubated for 30 mins followed by addition of substrate and acetyl coenzyme A and measured after 1 hr by TR-FRET assay. Background: TR-FRET usually uses a lanthanide donor and a delayed reading to cut background.

Assay [3] in a line: Inhibition of human p300/CBP in human PC-3 cells assessed as decrease in H3K27 acetylation incubated for 24 hrs followed by compound washout and measured after 8 hr by Fluorescence based plate reader assay. Type of assay: cell-based. The gist of the method: (§1)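 Washout assay. PC-3 cells were incubated with compound for 24 h, washed, and given fresh compound-free medium. Incubation then continued, and H3K27 acetylation was measured at set times from 1 to 48 h after washout. Inhibition is reported as EC50.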

Assay [4] is described as follows: Inhibition of human p300/CBP in human PC-3 cells assessed as decrease in H3K27 acetylation incubated for 24 hrs followed by compound washout and measured after 2 hr by Fluorescence based plate reader assay. Type of assay: cell-based. The gist of the method: as §1
Assay [5] can be described thus: Inhibition of human p300/CBP in human PC-3 cells assessed as decrease in H3K27 acetylation incubated for 24 hrs followed by compound washout and measured after 48 hr by Fluorescence based plate reader assay. The format is cell-based. The gist of the method:
as §1

A short description of assay [6]: Inhibition of human p300/CBP in human PC-3 cells assessed as decrease in H3K27 acetylation incubated for 24 hrs followed by compound washout and measured after 24 hr by Fluorescence based plate reader assay. The format is cell-based. The note with it: PC-3, 24 h. The gist of the method:
as §1

Assay [7] in a line: Inhibition of human p300/CBP in human PC-3 cells assessed as decrease in H3K27 acetylation measured after 48 hrs by Fluorescence based plate reader assay. Type of assay: cell-based. The following applies: PC-3, 48 h.
A short description of assay [8]: Inhibition of human p300/CBP in human PC-3 cells assessed as decrease in H3K27 acetylation incubated for 24 hrs followed by compound washout and measured after 1 hr by Fluorescence based plate reader assay. Type of assay: cell-based. In short, it runs like this:
as §1

Assay [9] can be described thus: Inhibition of human p300/CBP in human PC-3 cells assessed as decrease in H3K27 acetylation measured after 24 hrs by Fluorescence based plate reader assay. Type of assay: cell-based. The following applies: PC-3, 24 h.
Assay [10] in a line: Inhibition of human p300/CBP in human PC-3 cells assessed as decrease in H3K27 acetylation incubated for 24 hrs followed by compound washout and measured after 4 hr by Fluorescence based plate reader assay. Type of assay: cell-based. In short, it runs like this: as §1
The species named for assay [11] is Homo sapiens. The experiment in a line: Ratio of EC50 for human p300/CBP in human PC-3 cells incubated for 24 hrs and measured 48 hr post washout to EC50 for human p300/CBP in human PC-3 cells measured after 24 hrs. Type of assay: cell-based.
The species named for assay [12] is Homo sapiens. Put plainly: Ratio of EC50 for human p300/CBP in human PC-3 cells incubated for 24 hrs and measured 24 hr post washout to EC50 for human p300/CBP in human PC-3 cells measured after 24 hrs. Type of assay: cell-based.
Assay [13] is filed under the species Homo sapiens. Put plainly: Ratio of EC50 for human p300/CBP in human PC-3 cells incubated for 24 hrs and measured 8 hr post washout to EC50 for human p300/CBP in human PC-3 cells measured after 24 hrs. The format is cell-based.
Another assay relates to DU-145. The experiment in a line: Antiproliferative activity against human DU-145 cells assessed as inhibition of cell proliferation measured after 5 days by luminiscent plate reader method. Type of assay: functional, cell-based. The note with it: DU-145, 120 h. In short, it runs like this: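 DU-145 cells (androgen receptor-negative) were treated with compound for 5 days, then proliferation was read in a cell-growth assay. EC50 was derived from the dose response.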

Assay [14] is filed under the species Homo sapiens. The experiment in a line: Ratio of EC50 for human p300/CBP in human PC-3 cells incubated for 24 hrs and measured 2 hr post washout to EC50 for human p300/CBP in human PC-3 cells measured after 24 hrs. Type of assay: cell-based.
The species entered for assay [15] is Homo sapiens. The experiment in a line: Ratio of EC50 for human p300/CBP in human PC-3 cells incubated for 24 hrs and measured 4 hr post washout to EC50 for human p300/CBP in human PC-3 cells measured after 24 hrs. Type of assay: cell-based.
The species named for assay [16] is Homo sapiens. The experiment in a line: Ratio of EC50 for human p300/CBP in human PC-3 cells incubated for 24 hrs and measured 1 hr post washout to EC50 for human p300/CBP in human PC-3 cells measured after 24 hrs. The format is cell-based.
The species entered for assay [17] is Homo sapiens. The experiment in a line: Ratio of EC50 for human p300/CBP in human PC-3 cells measured after 48 hr to EC50 for human p300/CBP in human PC-3 cells measured after 24 hrs. The format is cell-based.

Molecules are shown by their SMILES. Bounds are passed on as bounds.

In general, EC50 refers to the midpoint of the concentration-response curve. One may read the IC50 as the concentration that inhibits the measured activity by half. Take `C=CC(=O)NCC(C)(C)CNC(=O)Nc1ccc2c(c1)CC[C@@]21OC(=O)N(CC(=O)N(Cc2ccc(F)cc2)[C@@H](C)C(F)(F)F)C1=O`: the values for the EC50 (with LNCaP-Clone-FGC; in assay [1]) were 0.177 µM and 0.048 µM, respectively. For the same molecule, the IC50 in assay [2] worked out at 0.185 µM.

With `C=CS(=O)(=O)c1ccc(NC(=O)Nc2ccc3c(c2)CC[C@@]32OC(=O)N(CC(=O)N(Cc3ccc(F)cc3)[C@@H](C)C(F)(F)F)C2=O)cc1`, the IC50 in [2] is 4.27 µM.

`C=CS(=O)(=O)Nc1cccc(NC(=O)Nc2ccc3c(c2)CC[C@@]32OC(=O)N(CC(=O)N(Cc3ccc(F)cc3)[C@@H](C)C(F)(F)F)C2=O)c1`: the EC50 in assay [1] stood at 1.23 µM. Besides, in assay [2], the IC50 worked out at 0.604 µM.

`C=CC(=O)N1CCCN(C(=O)Nc2ccc3c(c2)CC[C@@]32OC(=O)N(CC(=O)N(Cc3ccc(F)cc3)[C@@H](C)C(F)(F)F)C2=O)C1`: the IC50 in assay [2] worked out at 2 µM.

For `CNC(=O)Nc1ccc2c(c1)CC[C@@]21OC(=O)N(CC(=O)N(Cc2ccc(F)cc2)[C@@H](C)C(F)(F)F)C1=O` [A-485], the EC50 was above 10 µM in assay [3]; 0.35 µM with LNCaP-Clone-FGC; above 10 µM in assay [4]; above 10 µM in assay [5]; above 10 µM in assay [6]; 0.253 µM in assay [7]. The EC50 is 0.103 µM in [1], above 10 µM in [8], 0.227 µM in assay [9] and above 10 µM in assay [10].

For the molecule `C=CS(=O)(=O)Nc1ccc(NC(=O)Nc2ccc3c(c2)CC[C@@]32OC(=O)N(CC(=O)N(Cc3ccc(F)cc3)[C@@H](C)C(F)(F)F)C2=O)cc1`, in assay [2], the IC50 was 3.02 µM.

Take `C=CC(=O)Nc1ccc(NC(=O)Nc2ccc3c(c2)CC[C@@]32OC(=O)N(CC(=O)N(Cc3ccc(F)cc3)[C@@H](C)C(F)(F)F)C2=O)cc1`: the IC50 in assay [2] is 22.1 µM.

With `C=CC(=O)Nc1cccc(NC(=O)Nc2ccc3c(c2)CC[C@@]32OC(=O)N(CC(=O)N(Cc3ccc(F)cc3)[C@@H](C)C(F)(F)F)C2=O)c1`, the EC50 stood at 0.129 µM in [3]; 0.087 µM in the assay on LNCaP-Clone-FGC; 0.017 µM in assay [4]; 0.656 µM in assay [5]; 0.544 µM in assay [6]; 0.021 µM in assay [7]. Besides, the EC50 stood at 0.037 µM in [1]; 0.015 µM in assay [8]; 1.37 µM in the assay on DU-145; 0.011 µM in assay [9]; 0.024 µM in assay [10]. Further, the Ratio in the assay filed under Homo sapiens [11] is 57.7; in the assay filed under Homo sapiens [12], 47.8; in the assay listed under Homo sapiens [13], 11.3; in the assay filed under Homo sapiens [14], 1.5; in the assay listed under Homo sapiens [15] it was 2.1; in the assay filed under Homo sapiens [16], 1.3. In the assay filed under Homo sapiens [17], the Ratio was 1.8. In assay [2], the IC50 came out at 0.166 µM.

Source of the values: ChEMBL document CHEMBL4732268, “Discovery of a Potent and Selective Covalent p300/CBP Inhibitor” (ACS Med Chem Lett, 2021).
